Among the data in ChEMBL document CHEMBL5360668, “Discovery of Potent Allosteric DRP1 Inhibitors by Disrupting Protein-Protein Interaction with MiD49” (ACS Med Chem Lett, 2023) are IC50, solubility and inhibition values, retold here.

≈ marks a conversion by molar mass, not a printed value. Calls of active or inactive are those of the source. The calls are words filed in the database; no cut-off is given here. A value given as a limit tells only on which side of the number the result lay.

The nature of data set [1]: Negative allosteric modulator activity at human N-terminal His-tagged DRP1-human C-terminal GST-tagged MiD49 protein protein interaction expressed in Escherichia coli BL21 (DE3) incubated for 90 mins by AlphaLISA assay. Put shortly:
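AlphaLISA proximity assay. Glutathione donor and nickel chelate acceptor beads added, then 60 min at room temperature protected from light before signal read. Hits run as 11-point dose–response with TruHits counter-screen.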
On the technique in general: In Alpha technology, singlet oxygen from a donor bead excites a nearby acceptor bead.

Data set [2] can be described thus: Solubility of compound in PBS at pH 7.5. Type of data set: physicochemical.
For data set [3], the system named is A549. Put plainly: Inhibition of CCCP-induced mitochondrial fragmentation in human A549 cells at 0.37 to 3.3 uM preincubated for 1 hr followed by CCCP stimulation for 3 hrs by Alexa Fluor 488/568 and Hoechst staining based high-content imaging analysis. Type of data set: functional, cell-based. Particulars: dose 0.37-3.3 µM, time 4.0 hrs. Put shortly: (§1)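 A549 cells exposed to compound 1 h at 37 °C, then co-treated with CCCP (5 μM) a further 3 h at 37 °C. Cells fixed in paraformaldehyde and stained with anti-TOM20 primary and goat anti-mouse secondary. Mitochondrial morphology scored by high-content imaging with a supervised machine-learning classifier trained on control siRNA (normal), OPA1 siRNA (fragmented) and DRP1 siRNA (hypertubular) images.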

Data set [4] concerns A549. Put plainly: Inhibition of CCCP-induced mitochondrial morphology change in human A549 cells at 10 uM preincubated for 1 hr followed by CCCP stimulation for 3 hrs by Alexa Fluor 488/Hoechst 33342 staining based high-content imaging analysis. Type of data set: functional, cell-based. Conditions: time 4.0 hrs. Put shortly:
as §1

Data set [5] has as its system A549. Briefly: Inhibition of CCCP-induced mitochondrial fragmentation in human A549 cells preincubated for 1 hr followed by CCCP stimulation for 3 hrs by Alexa Fluor 488/568 and Hoechst staining based high-content imaging analysis. Type of data set: functional, cell-based. Conditions: time 4.0 hrs. Put shortly:
as §1

For orientation: IC50 means the concentration that gives 50% inhibition. The low end stands for greater potency, the high end for weaker potency. As a reminder, the solubility is the dissolved amount per volume that the medium holds. The low end stands for a poorly soluble substance, the high end for a readily soluble substance.

Compound `CC(C)C(=O)Nc1ccc2nc(-c3ccccc3)cc(-n3ccnc3)c2c1` returned a half-inhibitory concentration (IC50) in data set [1] of 22000 nM.

Consider `Cc1ccc(-c2cc(N3CCC3)c3cc(NC(=O)C(C)C)ccc3n2)cc1`, for which, in data set [1], the half-inhibitory concentration (IC50) turned out to be 50 nM. The same compound registered a solubility in data set [2] of 11 µM (≈ 3.95 µg/mL). For `CC(C)C(=O)Nc1ccc2nc(-c3ccccc3)cc(N3CCOCC3)c2c1`, in data set [1], the half-maximal inhibitory concentration (IC50) was determined as 22000 nM. The compound `CC(C)C(=O)Nc1ccc2nc(-c3ccccc3)cc(N3CCCC3=O)c2c1` had an IC50 in data set [1] above 100000 nM. As for `COc1ccc(-c2cc(N3CCC3)c3cc(NC(=O)C4COC4)ccc3n2)cc1`, inhibition in data set [1] was half-maximal at 140 nM (IC50). As for `CCNc1cc(-c2ccccc2)nc2ccc(NC(=O)C(C)C)cc12`, half-maximal inhibition in data set [1] (IC50) required 4300 nM. On the same count and under the same terms, as for `CC(C)C(=O)Nc1ccc2nc(-c3ccccc3)cc(-n3cccn3)c2c1`, the figure is 12000 nM; as for `CC(C)C(=O)Nc1ccc2nc(-c3ccccc3)cc(N3CCCCC3)c2c1`, 13000 nM; as for `CC(C)C(=O)Nc1ccc2nc(-c3ccccc3)cc(N3CC(F)C3)c2c1`, 290 nM. On the same count and under the same terms, as for `CC(C)C(=O)Nc1ccc2nc(-c3ccccc3)cc(N3CCCC3)c2c1`, the figure is 450 nM; as for `CC1CN(c2cc(-c3ccccc3)nc3ccc(NC(=O)C(C)C)cc23)C1`, 580 nM. `O=C(Nc1ccc2nc(-c3ccccc3)cc(N3CC(O)C3)c2c1)C1COC1` displayed an IC50 in data set [1] of 290 nM. The compound `CCOc1cc(-c2ccccc2)nc2ccc(NC(=O)C(C)C)cc12` yielded an IC50 in data set [1] of 3600 nM.

`CC(C)C(=O)Nc1ccc2nc(-c3ccccc3)cc(N(C)C)c2c1`: in data set [1], half-maximal inhibition (IC50) required 11000 nM. Same read-out and setting: as for `CC(C)C(=O)Nc1ccc2nc(-c3ccccc3)cc(N3CCC3)c2c1`, the figure is 120 nM. As for `O=C(Nc1ccc2nc(-c3ccccc3)cc(N3CCC3)c2c1)C1COC1`, inhibition in data set [1] was half-maximal at 100 nM (IC50). In data set [2], the solubility was determined as 281 µM (≈ 101 µg/mL). Moreover, the inhibition result in the data set on A549 [3] and in the data set with A549 [4] was “Active” throughout. Besides, the inhibition entry in the data set on A549 [5] was “Dose-Dependent Effect”.
